The target of data set [1] is T1, Metabotropic glutamate receptor 5 (Homo sapiens, UniProt P41594). In words: Negative allosteric modulation of human mGluR5 expressed in HEK293 cells assessed as calcium mobilization at 10 uM by FLIPR assay. The format is functional, cell-based. Background: Calcium flux is commonly read through the fluorescence of an indicator in the cells.
Target sequence in this assay (P41594 21-1212 limits assumed): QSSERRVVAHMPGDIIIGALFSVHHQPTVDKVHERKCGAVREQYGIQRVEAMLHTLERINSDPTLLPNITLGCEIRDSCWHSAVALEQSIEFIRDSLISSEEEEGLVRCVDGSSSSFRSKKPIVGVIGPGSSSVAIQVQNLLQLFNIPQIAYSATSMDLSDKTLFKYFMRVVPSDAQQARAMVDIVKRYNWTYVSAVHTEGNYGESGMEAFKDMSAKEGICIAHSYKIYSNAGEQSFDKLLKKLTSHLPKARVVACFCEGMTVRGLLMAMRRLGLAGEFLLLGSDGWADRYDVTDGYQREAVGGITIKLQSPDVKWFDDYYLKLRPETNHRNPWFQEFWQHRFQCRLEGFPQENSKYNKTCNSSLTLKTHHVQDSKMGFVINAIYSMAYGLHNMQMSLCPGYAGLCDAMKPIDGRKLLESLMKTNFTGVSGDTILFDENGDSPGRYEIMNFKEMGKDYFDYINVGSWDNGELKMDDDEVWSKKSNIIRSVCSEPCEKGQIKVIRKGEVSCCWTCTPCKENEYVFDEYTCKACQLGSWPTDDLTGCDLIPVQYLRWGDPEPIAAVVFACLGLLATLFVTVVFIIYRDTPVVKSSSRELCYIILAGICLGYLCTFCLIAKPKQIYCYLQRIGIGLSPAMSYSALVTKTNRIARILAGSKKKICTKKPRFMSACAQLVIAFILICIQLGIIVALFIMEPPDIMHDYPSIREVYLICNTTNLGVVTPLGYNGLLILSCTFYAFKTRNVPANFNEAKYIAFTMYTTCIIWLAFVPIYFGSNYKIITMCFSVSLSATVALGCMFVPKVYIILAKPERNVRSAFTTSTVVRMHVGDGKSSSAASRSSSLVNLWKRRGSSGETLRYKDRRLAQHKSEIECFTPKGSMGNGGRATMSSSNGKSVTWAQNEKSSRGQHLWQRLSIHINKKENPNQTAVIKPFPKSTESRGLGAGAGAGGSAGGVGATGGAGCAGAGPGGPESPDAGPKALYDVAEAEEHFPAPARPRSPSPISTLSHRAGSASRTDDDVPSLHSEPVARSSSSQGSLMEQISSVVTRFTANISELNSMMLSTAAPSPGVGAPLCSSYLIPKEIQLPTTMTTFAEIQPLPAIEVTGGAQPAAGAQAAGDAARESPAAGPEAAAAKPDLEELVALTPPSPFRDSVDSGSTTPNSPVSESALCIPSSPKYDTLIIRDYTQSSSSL
A further data set deals with Cytochrome P450 2C19 (Homo sapiens, UniProt P33261). In words: Inhibition of CYP2C19 (unknown origin) at 10 uM. The format is ADME.
A further data set concerns the target Cytochrome P450 1A2 (Homo sapiens, UniProt P05177). In words: Inhibition of CYP1A2 (unknown origin) at 10 uM. The format is ADME.
The next data set has as its target Cytochrome P450 2D6 (Homo sapiens, UniProt P10635). In words: Inhibition of CYP2D6 (unknown origin) at 10 uM. Type of data set: ADME.
Data set [2] has as its system Mus musculus. In words: Antidepressant activity in ICR mouse assessed as decrease in immobility time at 10 mg/kg, po administered 1 hr before test measured for 4 mins following training for 2 mins by forced swimming test. The format is functional. Further details: scale not given: the % may be the effect or the level left. An outline of the steps:
(§1)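 Mouse forced swim test: ICR mice dosed orally 1 h before testing; 2 min training, then immobility duration recorded over 4 min. Activity expressed as % decrease in immobility duration. Mean ± SEM, n = 8; Dunnett's multiple comparisons after one-way ANOVA (p < 0.05).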

The target of the next data set is Cytochrome P450 2C9 (Homo sapiens, UniProt P11712). The experiment in a line: Inhibition of CYP2C9 (unknown origin) at 10 uM. The format is ADME.
In another data set the target is Cytochrome P450 3A4 (Homo sapiens, UniProt P08684). The experiment in a line: Inhibition of CYP3A4 (unknown origin) at 10 uM. The format is ADME.
Data set [3] in a line: Ratio of drug level in brain to plasma in Sprague-Dawley rat at 10 mg/kg, ip after 1 hr. Further details: dose 10 mg/kg, route intraperitoneal. Type of data set: ADME, organism-based. The following applies: brain and plasma, read-out: BPR. A digest of the protocol:
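Sprague–Dawley rats given a single 10 mg/kg intraperitoneal dose. Plasma and brain concentrations measured 1 h after dosing and expressed as a brain/plasma ratio.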

Data set [4] can be described thus: Half life in mouse liver microsomes. The following applies: liver microsomes. For orientation: Liver microsomes are a subcellular fraction often used to study metabolism.
Data set [5] deals with T1, Metabotropic glutamate receptor 5. The experiment in a line: Negative allosteric modulation of human mGluR5 expressed in HEK293 cells assessed as calcium mobilization by FLIPR assay. Type of data set: functional, cell-based.
Target sequence in this assay (P41594 whole entry): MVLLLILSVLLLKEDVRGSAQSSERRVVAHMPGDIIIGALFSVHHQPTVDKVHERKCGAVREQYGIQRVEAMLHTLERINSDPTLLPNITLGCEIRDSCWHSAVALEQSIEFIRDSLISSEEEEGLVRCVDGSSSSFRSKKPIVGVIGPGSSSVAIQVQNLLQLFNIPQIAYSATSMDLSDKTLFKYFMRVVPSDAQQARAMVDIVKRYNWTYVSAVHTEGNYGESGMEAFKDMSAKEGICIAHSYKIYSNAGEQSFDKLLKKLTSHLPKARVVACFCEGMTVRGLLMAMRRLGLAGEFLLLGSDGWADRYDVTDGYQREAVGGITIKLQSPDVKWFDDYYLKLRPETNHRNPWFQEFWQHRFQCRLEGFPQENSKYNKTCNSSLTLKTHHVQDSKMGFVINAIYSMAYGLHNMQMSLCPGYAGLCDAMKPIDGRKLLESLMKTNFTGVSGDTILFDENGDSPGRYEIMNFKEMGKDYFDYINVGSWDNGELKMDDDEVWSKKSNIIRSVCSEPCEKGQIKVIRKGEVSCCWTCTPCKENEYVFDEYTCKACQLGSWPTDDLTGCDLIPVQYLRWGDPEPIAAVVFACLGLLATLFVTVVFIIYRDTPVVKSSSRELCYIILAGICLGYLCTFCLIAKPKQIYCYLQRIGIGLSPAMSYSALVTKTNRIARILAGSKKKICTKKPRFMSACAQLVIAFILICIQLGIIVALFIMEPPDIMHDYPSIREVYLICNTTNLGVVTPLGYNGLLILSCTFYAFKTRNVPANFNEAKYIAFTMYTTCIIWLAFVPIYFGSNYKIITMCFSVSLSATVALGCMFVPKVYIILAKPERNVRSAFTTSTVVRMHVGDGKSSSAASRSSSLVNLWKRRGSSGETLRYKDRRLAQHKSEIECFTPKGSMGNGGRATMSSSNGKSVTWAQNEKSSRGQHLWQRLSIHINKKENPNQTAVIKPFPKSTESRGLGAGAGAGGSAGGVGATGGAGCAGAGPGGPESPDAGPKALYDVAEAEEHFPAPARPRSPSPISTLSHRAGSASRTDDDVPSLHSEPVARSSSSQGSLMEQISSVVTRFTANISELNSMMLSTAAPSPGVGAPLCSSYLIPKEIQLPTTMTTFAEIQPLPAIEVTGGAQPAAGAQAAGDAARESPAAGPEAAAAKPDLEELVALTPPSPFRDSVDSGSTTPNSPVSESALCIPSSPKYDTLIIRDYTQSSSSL
Data set [6] in a line: Half life in human liver microsomes. The following applies: liver microsomes.
Data set [7] can be described thus: Half life in rat liver microsomes. The following applies: liver microsomes.
The target in data set [8] is Metabotropic glutamate receptor 1 (Homo sapiens) (UniProt Q13255). The experiment in a line: Inhibition of mGluR1 (unknown origin) at 10 uM.
For another data set, the target named is hERG (KCNH2) (Homo sapiens, UniProt Q12809). In words: Inhibition of human ERG at 10 uM.
The nature of data set [9]: Intrinsic clearance in human hepatocytes assessed per 10^6 cells. Type of data set: ADME, cell-based, Hepatocyte. The following applies: read-out: CLH.
Data set [10] concerns Mus musculus. In words: Toxicity in ICR mouse assessed as induction of locomotor activity at 1 to 30 mg/kg, ip. Type of data set: organism-based. Further details: dose 1-30 mg/kg, route intraperitoneal. The following applies: in vivo. An outline of the steps:
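Locomotor activity tests in mice, run to separate antidepressant effect from hyperactivity. Compound given intraperitoneally over a dose range of 1 mg/kg to 30 mg/kg.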

In data set [11] the test system is Mus musculus. The experiment in a line: Antidepressant activity in ip dosed ICR mouse assessed as decrease in immobility time administered 1 hr before test measured for 4 mins following training for 2 mins by forced swimming test.
Another data set deals with Rattus norvegicus. In words: Antidepressant activity in rat assessed as decrease in immobility time at 10 mg/kg, ip by forced swimming test. The format is functional. Also on record: scale not given: the % may be the effect or the level left. The following applies: route intraperitoneal. A digest of the protocol:
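Rat forced swim test with intraperitoneal dosing at 10 mg/kg. Read-out is % decrease in immobility duration. Dosing vehicle 5% DMSO + 5% Cremophore.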

The nature of data set [12]: Oral bioavailability in mouse. The format is ADME, organism-based. The following applies: in vivo. An outline of the steps:
(§2)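 Oral bioavailability (F) determined in mice and rats. Dosing vehicle 5% DMSO + 5% Cremophore.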

Data set [13] is described as follows: Oral bioavailability in rat. The following applies: in vivo. Type of data set: ADME, organism-based. A digest of the protocol: as §2
Data set [14] in a line: Half life in rat plasma. Type of data set: ADME, cell-free.
Data set [15] relates to Mus musculus. The experiment in a line: Antidepressant activity in ICR mouse assessed as decrease in immobility time at 50 mg/kg, po administered 1 hr before test measured for 4 mins following training for 2 mins by forced swimming test. Also on record: scale not given: the % may be the effect or the level left. The format is functional. An outline of the steps: as §1
Data set [16] addresses Adenosine receptor A2a (Homo sapiens) (UniProt P29274). The experiment in a line: Inhibition of adenosine A2A receptor (unknown origin) at 10 uM.
The target of data set [17] is Muscarinic acetylcholine receptor M1 (Homo sapiens) (UniProt P11229). In words: Inhibition of muscarinic M1 receptor (unknown origin) at 10 uM.
The target in data set [18] is Sodium-dependent noradrenaline transporter (Homo sapiens) (UniProt P23975). In words: Inhibition of NET (unknown origin) at 10 uM.
Data set [19] deals with Sodium-dependent serotonin transporter (Homo sapiens) (UniProt P31645). The experiment in a line: Inhibition of SERT (unknown origin) at 10 uM.
Data set [20] addresses Amine oxidase [flavin-containing] A (Homo sapiens, UniProt P21397). In words: Inhibition of MAO-A (unknown origin) at 10 uM.
The target of data set [21] is 5-hydroxytryptamine receptor 2C (Homo sapiens) (UniProt P28335). The experiment in a line: Inhibition of 5-HT2C receptor (unknown origin) at 10 uM.
Data set [22] addresses Sodium-dependent dopamine transporter (Homo sapiens) (UniProt Q01959). The experiment in a line: Inhibition of DAT (unknown origin) at 10 uM.
For data set [23], the target named is Amine oxidase [flavin-containing] B (Homo sapiens, UniProt P27338). The experiment in a line: Inhibition of MAO-B (unknown origin) at 10 uM.
Data set [24] addresses Muscarinic acetylcholine receptor M2 (Homo sapiens) (UniProt P08172). The experiment in a line: Inhibition of muscarinic M2 receptor (unknown origin) at 10 uM.
Data set [25] concerns the target Alpha-1D adrenergic receptor (Homo sapiens) (UniProt P25100). In words: Inhibition of adrenergic alpha1D receptor (unknown origin) at 10 uM.
The target in data set [26] is Histamine H1 receptor (Homo sapiens) (UniProt P35367). The experiment in a line: Inhibition of histamine H1 receptor (unknown origin) at 10 uM.
For data set [27], the target named is T1, Metabotropic glutamate receptor 5. The experiment in a line: Negative allosteric modulation of human mGluR5 expressed in HEK293 cells assessed as calcium mobilization at 2 uM by FLIPR assay. The format is functional, cell-based.
Target sequence in this assay (P41594 21-1212 limits assumed): as the sequence (P41594 21-1212 limits assumed) above

Calls of active or inactive are those of the source. The rule behind the calls is not given here.

Sodium-dependent dopamine transporter (Homo sapiens), sequence (Q01959 whole entry): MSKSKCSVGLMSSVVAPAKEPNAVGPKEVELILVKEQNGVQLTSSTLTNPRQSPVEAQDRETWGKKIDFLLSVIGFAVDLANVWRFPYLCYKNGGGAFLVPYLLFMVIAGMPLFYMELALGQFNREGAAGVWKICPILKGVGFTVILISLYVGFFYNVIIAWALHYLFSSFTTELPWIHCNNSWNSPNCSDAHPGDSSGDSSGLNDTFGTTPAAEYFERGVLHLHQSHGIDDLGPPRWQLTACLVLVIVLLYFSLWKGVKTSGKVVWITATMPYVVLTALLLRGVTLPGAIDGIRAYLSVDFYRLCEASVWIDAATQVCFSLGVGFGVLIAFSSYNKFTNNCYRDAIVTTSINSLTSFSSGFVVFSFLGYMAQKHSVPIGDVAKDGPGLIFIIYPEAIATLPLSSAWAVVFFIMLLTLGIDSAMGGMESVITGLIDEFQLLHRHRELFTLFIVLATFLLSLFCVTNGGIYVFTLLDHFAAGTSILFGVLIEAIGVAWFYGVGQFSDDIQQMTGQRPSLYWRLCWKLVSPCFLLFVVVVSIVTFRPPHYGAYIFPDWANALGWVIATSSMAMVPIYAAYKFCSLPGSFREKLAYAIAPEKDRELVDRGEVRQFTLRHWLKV
Muscarinic acetylcholine receptor M1 (Homo sapiens), sequence (P11229 whole entry): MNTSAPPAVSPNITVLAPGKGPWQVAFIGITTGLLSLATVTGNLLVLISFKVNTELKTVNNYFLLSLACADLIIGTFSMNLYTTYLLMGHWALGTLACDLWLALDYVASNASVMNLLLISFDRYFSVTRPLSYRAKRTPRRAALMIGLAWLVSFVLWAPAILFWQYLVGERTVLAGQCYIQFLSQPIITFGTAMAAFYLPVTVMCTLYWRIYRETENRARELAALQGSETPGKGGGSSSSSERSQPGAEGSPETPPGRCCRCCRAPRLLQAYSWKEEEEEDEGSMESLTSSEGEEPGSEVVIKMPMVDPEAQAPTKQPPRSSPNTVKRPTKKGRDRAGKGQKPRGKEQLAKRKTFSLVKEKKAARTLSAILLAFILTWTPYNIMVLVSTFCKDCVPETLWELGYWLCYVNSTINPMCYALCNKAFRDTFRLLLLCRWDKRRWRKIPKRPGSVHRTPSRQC
Alpha-1D adrenergic receptor (Homo sapiens), sequence (P25100 whole entry): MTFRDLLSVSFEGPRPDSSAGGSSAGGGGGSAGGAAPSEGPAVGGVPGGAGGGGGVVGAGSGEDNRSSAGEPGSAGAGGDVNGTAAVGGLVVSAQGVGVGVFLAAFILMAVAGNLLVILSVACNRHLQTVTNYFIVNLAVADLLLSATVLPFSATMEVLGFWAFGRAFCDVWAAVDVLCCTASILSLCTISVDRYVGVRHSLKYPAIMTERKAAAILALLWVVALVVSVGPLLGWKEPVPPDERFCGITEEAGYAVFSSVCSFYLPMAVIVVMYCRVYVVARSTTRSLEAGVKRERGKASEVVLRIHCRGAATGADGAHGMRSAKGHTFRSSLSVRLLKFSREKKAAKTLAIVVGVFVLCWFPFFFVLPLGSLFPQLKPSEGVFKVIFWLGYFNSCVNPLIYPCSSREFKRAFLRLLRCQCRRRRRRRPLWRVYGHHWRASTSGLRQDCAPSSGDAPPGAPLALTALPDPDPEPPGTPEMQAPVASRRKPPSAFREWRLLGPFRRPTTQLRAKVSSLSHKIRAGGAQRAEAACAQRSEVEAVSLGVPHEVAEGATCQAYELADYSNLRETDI
Cytochrome P450 1A2, sequence (P05177 whole entry): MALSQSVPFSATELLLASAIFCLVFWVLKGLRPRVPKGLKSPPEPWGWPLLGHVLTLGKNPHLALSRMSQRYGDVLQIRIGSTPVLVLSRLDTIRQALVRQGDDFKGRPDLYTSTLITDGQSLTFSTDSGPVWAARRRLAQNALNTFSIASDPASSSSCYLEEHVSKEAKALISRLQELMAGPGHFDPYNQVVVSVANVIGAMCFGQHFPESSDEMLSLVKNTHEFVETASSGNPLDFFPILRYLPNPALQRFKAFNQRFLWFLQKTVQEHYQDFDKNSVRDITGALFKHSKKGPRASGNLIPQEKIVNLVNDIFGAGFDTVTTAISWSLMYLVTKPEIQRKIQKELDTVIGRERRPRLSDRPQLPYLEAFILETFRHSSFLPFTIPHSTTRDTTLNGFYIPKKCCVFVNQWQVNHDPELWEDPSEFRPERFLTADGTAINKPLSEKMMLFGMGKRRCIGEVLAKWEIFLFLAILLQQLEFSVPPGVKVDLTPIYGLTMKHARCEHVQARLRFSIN
Adenosine receptor A2a (Homo sapiens), sequence (P29274 whole entry): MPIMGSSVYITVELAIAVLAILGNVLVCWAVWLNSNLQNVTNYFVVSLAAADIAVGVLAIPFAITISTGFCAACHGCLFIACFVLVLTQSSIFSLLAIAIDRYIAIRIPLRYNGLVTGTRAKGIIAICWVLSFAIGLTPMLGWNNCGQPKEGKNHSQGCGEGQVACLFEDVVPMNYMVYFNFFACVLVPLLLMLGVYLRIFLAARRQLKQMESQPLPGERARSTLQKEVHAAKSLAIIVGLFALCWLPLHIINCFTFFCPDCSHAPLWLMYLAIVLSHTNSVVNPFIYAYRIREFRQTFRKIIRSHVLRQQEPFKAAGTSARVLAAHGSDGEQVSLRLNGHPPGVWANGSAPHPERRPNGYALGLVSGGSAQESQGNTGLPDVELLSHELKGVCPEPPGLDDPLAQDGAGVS

One may read the inhibition as the relative decrease from the control value, in per cent. Consider `Cc1cccc(NC(=O)c2nn(C)c(-c3ccccc3)c2-c2ccccc2)n1`, for which the inhibition in data set [1] was determined as 26%.

A word on the half-life: it is the time in which the quantity being followed falls by half. Broadly, the IC50 is the concentration that gives 50% inhibition. For the compound `Cc1nc(C(=O)Nc2ccnc(Cl)n2)c(C)n1-c1ccc(F)cc1`, the “inhibition (INH)” value at Cytochrome P450 2C19, against Cytochrome P450 1A2, against Cytochrome P450 2D6, on Cytochrome P450 2C9 and against Cytochrome P450 3A4 was “Not Active” in each case. Besides, the Activity in the data set with Mus musculus [2] is given as 65.3%. Besides, the Kp at 1 h in data set [3] turned out to be 1.63. Besides, the half-life in data set [4] amounted to 4.63 h; in data set [6], 4.72 h; in data set [7] it was 2.75 h. The IC50 in [5] stood at 40.4 nM. In addition, in data set [8], the inhibition came to 10%. This compound also registered an inhibition at 10 µM against hERG (KCNH2) of 13%. Moreover, in data set [9], the hepatocyte CLint turned out to be 0.99 µL/min/1e6 cells.

By ED50 is commonly meant the dose at which the effect has come halfway, by size or by number of responders. As usually defined, the bioavailability is the share of a dose that reaches the circulation, judged against a reference dose that is usually intravenous. Take `Cc1cccc(NC(=O)c2nn(C)c(-c3ccc(F)cc3)c2C)n1`: the Activity entry in the data set with Mus musculus [10] is “Non-toxic”; in the data set on Mus musculus [2], 61.1%; in the data set on Rattus norvegicus, 10.9%. Also, the ED50 in the data set with Mus musculus [11] was determined as 1.1 mg/kg. For the same compound, the bioavailability in [12] was 31%; in [13] it was under 2%. The half-life in [4] was 0.6 h; in data set [6] it was 1.37 h; in data set [7] it was 0.933 h. The IC50 in [5] is 1.1 nM.

Turning to `Cc1cccc(NC(=O)c2cc(-c3ccccc3)n(C)n2)n1`, the IC50 in [5] was 95 nM. The half-life in [14] was under 1 h.

`Fc1ccc2nc(CCC#Cc3ccccn3)cn2c1` [DIPRAGLURANT]: in the data set with Mus musculus [15], the Activity amounted to 44.3%. Further, the IC50 in data set [5] amounted to 20 nM.

For `Cc1cccc(NC(=O)c2nn(C)c(-c3ccccc3)c2C)n1`, the inhibition entry in data set [16], in data set [17], in data set [19], in [24], in data set [25] and in data set [26] was “inactive” each time. In the data set on Mus musculus [15], the Activity turned out to be 53.3%. For the same compound, the inhibition in data set [18] was 63%; in data set [21] it was 66%; in [22] it was 60%. Also, the “inhibition (INH)” value in data set [20] and in data set [23] was “Not Active” throughout. The half-life is 0.3 h in data set [4], 1.1 h in data set [6], 0.4 h in data set [7] and over 3 h in [14]. The IC50 in [5] turned out to be 4.4 nM.

With `CCCc1c(C(=O)Nc2cccc(C)n2)nn(C)c1-c1ccccc1`, in data set [27], the inhibition was determined as 37%.
